Assay results reported in ChEMBL document CHEMBL1681751, “Synthesis and biological evaluation of imidazolo[2,1-b]benzothiazole derivatives, as potential p53 inhibitors” (Bioorg Med Chem, 2011).
Activity calls are given as the source filed them. No cut-off for these calls is given here.

Experiments:
[1] = tested on: IGROV-1; assay: Antiproliferative activity against human IGROV1 cells after 72 hrs by cell counter; type: functional, cell-based
Method in brief: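 Log-phase cells seeded in duplicate; for the paclitaxel combination, cells got compound 2 h before the antimicrotubule agent. Final DMSO at most 0.5%. After treatment, adherent cells were trypsinized and counted with a cell counter. IC50 is the concentration giving 50% fewer cells than untreated control.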

[2] = tested on: IGROV-1; assay: Induction of apoptosis in human IGROV1 cells at 0.12 uM after 72 hrs by TUNEL assay; type: functional
Method in brief: (§1)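 IGROV-1 cells were exposed for 72 h; in the combination they were pretreated 2 h with compound before paclitaxel. Cells were fixed in 4% paraformaldehyde for 60 min at room temperature and washed. TUNEL labelling with fluorescein was read by flow cytometry as % TUNEL-positive cells, with at least three independent experiments.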

[3] = tested on: U2OS; assay: Antitumor activity against human U2OS cells xenografted in athymic Swiss nude mouse at 24 mg/kg, iv administered every 4 days relative to paclitaxel; type: functional, organism-based; design: dose 24 mg/kg
Method in brief: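 U2OS osteosarcoma tumors were grown sc in female athymic Swiss nude mice from 10^7 cells/mouse and kept by serial fragment passage. Dosing was iv every four days for 4 administrations, alone or combined with paclitaxel, starting at about 80 mm3. Controls received solvent. Tumor growth and complete regressions were followed.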

[4] = tested on: IGROV-1; assay: Reduction of paclitaxel-induced p21 expression in human IGROV1 cells at 10 uM after 24 hrs by Western blot analysis; type: functional, cell-based
Method in brief: (§2)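 IGROV-1 cells were treated 24 h with paclitaxel 0.12 µM, compound, or both, then lysed. p53 and p21waf1 were detected by Western blot.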

[5] = tested on: IGROV-1; assay: Reduction of paclitaxel-induced p21 expression in human IGROV1 cells at 0.12 uM after 24 hrs by Western blot analysis; type: functional, cell-based; method in brief: as §2
[6] = tested on: IGROV-1; assay: Reduction of paclitaxel-induced p21 expression in human IGROV1 cells at 5 uM after 24 hrs by Western blot analysis; type: functional, cell-based; method in brief: as §2
[7] = tested on: IGROV-1; assay: Reduction of paclitaxel-induced p21 expression in human IGROV1 cells at 0.3 uM after 24 hrs by Western blot analysis; type: functional, cell-based; method in brief: as §2
[8] = tested on: Mus musculus; assay: Toxicity in athymic Swiss nude mouse assessed as body weight loss at 9 mg/kg, iv every 4 days for 4 administration; type: organism-based; design: dose 9 mg/kg, route intravenous; conditions: in vivo, 96 h
Method in brief: (§3)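 Female athymic Swiss nude mice with sc IGROV-1 xenografts were dosed iv every four days for 4 administrations (q4dx4), 4 mice per group. Toxicity was scored as % body weight loss from drug treatment, with lethal toxicity counted per group.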

[9] = tested on: Mus musculus; assay: Toxicity in athymic Swiss nude mouse assessed as lethal toxicity at 18 mg/kg, iv every 4 days for 4 administration; type: organism-based; design: dose 18 mg/kg, route intravenous; conditions: in vivo, 96 h
Method in brief: (§4)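 Female athymic Swiss nude mice bearing sc IGROV-1 human ovarian carcinoma xenografts (10^7 exponentially growing cells/mouse into right flank; lines kept by serial sc fragment passage). Dosed iv every four days for 4 administrations (q4dx4), starting when tumors were measurable (around 80 mg). Lethal toxicity scored as animals dying per group (4 mice/group).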

[10] = tested on: IGROV-1; assay: Antitumor activity against human IGROV1 cells xenografted in athymic Swiss nude mouse assessed as tumor volume inhibition at 18 mg/kg, iv every 4 days for 4 administration; type: functional; design: scale not given: the % may be the effect or the level left
Method in brief: (§5)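 Female athymic Swiss nude mice received IGROV-1 tumors sc in the right flank (10^7 cells/mouse), then maintained by serial sc passage of about 3x3x3 mm fragments. Dosing was iv, q4dx4, starting when tumors were about 80 mg. Read-out was % tumor volume inhibition, treated vs control, 4 mice per group, Student's t-test vs control.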

[11] = tested on: Mus musculus; assay: Toxicity in athymic Swiss nude mouse assessed as lethal toxicity at 9 mg/kg, iv every 4 days for 4 administration; type: organism-based; design: dose 9 mg/kg, route intravenous; conditions: in vivo, 96 h; method in brief: as §4
[12] = tested on: IGROV-1; assay: Antitumor activity against human IGROV1 cells xenografted in athymic Swiss nude mouse assessed as tumor volume inhibition at 9 mg/kg, iv every 4 days for 4 administration; type: functional; design: scale not given: the % may be the effect or the level left; method in brief: as §5
[13] = tested on: Mus musculus; assay: Toxicity in athymic Swiss nude mouse assessed as body weight loss at 18 mg/kg, iv every 4 days for 4 administration; type: organism-based; design: dose 18 mg/kg, route intravenous; conditions: in vivo, 96 h; method in brief: as §3
[14] = tested on: Mus musculus; assay: Toxicity in athymic Swiss nude mouse assessed as lethal toxicity at 3 mg/kg, iv every 4 days for 4 administration; type: organism-based; design: dose 3 mg/kg, route intravenous; conditions: in vivo, 96 h; method in brief: as §4
[15] = tested on: Mus musculus; assay: Toxicity in athymic Swiss nude mouse assessed as body weight loss at 3 mg/kg, iv every 4 days for 4 administration; type: organism-based; design: dose 3 mg/kg, route intravenous; conditions: in vivo, 96 h; method in brief: as §3
[16] = tested on: IGROV-1; assay: Antitumor activity against human IGROV1 cells xenografted in athymic Swiss nude mouse assessed as tumor volume inhibition at 3 mg/kg, iv every 4 days for 4 administration; type: functional; design: scale not given: the % may be the effect or the level left; method in brief: as §5
[17] = tested on: IGROV-1; assay: Induction of apoptosis in human IGROV1 cells at 5 uM after 72 hrs by TUNEL assay; type: functional; method in brief: as §1

CC(=O)NCc1ccc(-c2cn3c(n2)sc2ccccc23)cc1
IC50 ([1]; Homo sapiens, IGROV-1, 72 h): 12 µM

CC(C)NC(=O)CCNCc1ccc(-c2cn3c(n2)sc2ccccc23)cc1
IC50 ([1]; Homo sapiens, IGROV-1, 72 h): 5 µM

CC(=O)O[C@H]1C(=O)[C@@]2(C)[C@H]([C@H](OC(=O)c3ccccc3)[C@]3(O)C[C@H](OC(=O)[C@H](O)[C@@H](NC(=O)c4ccccc4)c4ccccc4)C(C)=C1C3(C)C)[C@]1(OC(C)=O)CO[C@@H]1C[C@@H]2O [PACLITAXEL]
Activity [2]: 13% | Activity [3]: inactive

Cc1ccc(-c2cn3c(n2)sc2ccccc23)cc1
IC50 ([1]; Homo sapiens, IGROV-1, 72 h): 0.3 µM

Cc1ccc(-c2cn3c4c(sc3n2)CCCC4)cc1
IC50 ([1]; Homo sapiens, IGROV-1, 72 h): 23 µM

NCc1ccc(-c2cn3c4c(sc3n2)CCCC4)cc1 [listing 1 of 2 here]
Activity [4]: Active | Activity [5]: Active | Activity [6]: Active | Activity [7]: Active

OCc1ccc(-c2cn3c(n2)sc2ccccc23)cc1
IC50 ([1]; Homo sapiens, IGROV-1, 72 h): 7 µM

NCCC(=O)NCc1ccc(-c2cn3c(n2)sc2ccccc23)cc1
IC50 ([1]; Homo sapiens, IGROV-1, 72 h): 3 µM

NCc1ccc(-c2cn3c(n2)sc2ccccc23)cc1 [listing 1 of 2 here]
IC50 ([1]; igrov-1): 0.03 µM

CCn1c2ccccc2n2cc(-c3ccc(C#N)cc3)nc12
IC50 ([1]; Homo sapiens, IGROV-1, 72 h): 4.5 µM

Nc1ccc(-c2cn3c(n2)sc2ccccc23)cc1 [listing 1 of 3 here]
IC50 ([1]; igrov-1): 1 µM

Nc1ccc(-c2cn3c(n2)sc2ccccc23)cc1 [listing 2 of 3 here]
Activity [4]: Active | Activity [5]: Active | Activity [6]: Active | Activity [7]: Active

CC(=O)NCc1ccc(-c2cn3c4c(sc3n2)CCCC4)cc1
IC50 ([1]; Homo sapiens, IGROV-1, 72 h): 28 µM

Brc1ccc(-c2cn3c(n2)sc2ccccc23)cc1
IC50 ([1]; Homo sapiens, IGROV-1, 72 h): 0.3 µM

COc1ccc(-c2ccc(-c3cn4c(n3)sc3ccccc34)cc2)cc1
IC50 ([1]; Homo sapiens, IGROV-1, 72 h): < 1 µM

N#Cc1ccc(-c2cn3c4c(sc3n2)CCCC4)cc1
IC50 ([1]; Homo sapiens, IGROV-1, 72 h): 8 µM

Nc1ccc(-c2cn3c(n2)sc2ccccc23)cc1 [listing 3 of 3 here]
IC50 ([1]; igrov-1): 5 µM

NCc1ccc(-c2cn3c4c(sc3n2)CCCC4)cc1 [listing 2 of 2 here]
IC50 ([1]; igrov-1): 12 µM

Cl.NCc1ccc(-c2cn3c4c(sc3n2)CCCC4)cc1
Activity [8]: 6% | Activity [9]: Non-toxic | Activity [10]: 27% | Activity [11]: Non-toxic | Activity [12]: 21% | IC50 ([1]; igrov-1): 31 µM | Activity [13]: 4%

Nc1ccc(-c2cn3c4c(sc3n2)CCCC4)cc1 [listing 1 of 3 here]
Activity [4]: Active | Activity [5]: Active | Activity [6]: Active | Activity [7]: Active

Cl.NCc1ccc(-c2cn3c(n2)sc2ccccc23)cc1
Activity [8]: 5% | Activity [11]: Non-toxic | Activity [12]: 46% | Activity [14]: Non-toxic | IC50 ([1]; igrov-1): 0.3 µM | Activity [15]: 3% | Activity [16]: 15%

Cn1c2ccccc2n2cc(-c3ccc(C#N)cc3)nc12
IC50 ([1]; Homo sapiens, IGROV-1, 72 h): 7 µM

O=Cc1ccc(-c2cn3c(n2)sc2ccccc23)cc1
IC50 ([1]; Homo sapiens, IGROV-1, 72 h): 6 µM

Nc1ccc(-c2cn3c4c(sc3n2)CCCC4)cc1 [listing 2 of 3 here]
IC50 ([1]; igrov-1): 19 µM

O=[N+]([O-])c1ccc(-c2cn3c(n2)sc2ccccc23)cc1
IC50 ([1]; Homo sapiens, IGROV-1, 72 h): 2 µM

Nc1ccc(-c2cn3c4c(sc3n2)CCCC4)cc1 [listing 3 of 3 here]
Activity [17]: 4% | IC50 ([1]; igrov-1): 4 µM

NCc1ccc(-c2cn3c(n2)sc2ccccc23)cc1 [listing 2 of 2 here]
Activity [4]: Active | Activity [5]: Active | Activity [6]: Active | Activity [7]: Active

N#Cc1ccc(-c2cn3c(n2)sc2ccccc23)cc1
IC50 ([1]; Homo sapiens, IGROV-1, 72 h): 0.03 µM
